Reference: ChEMBL document CHEMBL1127449, “An investigation of desferrithiocin metabolism” (J Med Chem, 1994)

Experiments:
Format in all cases: ADME
[1] = Tested for the half life period at the pH of 7.2; Stable; settings: pH 7.2
Procedure, shortened: (§1)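 Hydrolysis followed by HPLC at 37 °C: 2 mM solutions in phosphate mobile phase B with 4 mM 2,6-lutidine as internal standard, pH set to 2.5 or 7.2 with HCl or KOH. Reverse-phase gradient of acetonitrile/mobile phase B, detection at 250 nm. Half-life derived from disappearance over time. For fast pH 7.2 conversion, acidic solution brought to 7.2 then back to 2.5 (<1 min).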

[2] = Tested for the half life period at the pH of 2.5; settings: pH 2.5; procedure, shortened: as §1
[3] = Tested for the half life period at the pH of 7.2; settings: pH 7.2; procedure, shortened: as §1
[4] = Tested for the half life period at the pH of 2.5; Stable; settings: pH 2.5; procedure, shortened: as §1

T1/2 [1] | half-life [2] | half-life [3] | T1/2 [4] | T1/2 [2] | Compound
Stable | 8.74 h | – | – | – | O=C(O)[C@@H]1CSC(c2ncccc2O)=N1
– | 4.18 h | < 1 min | – | – | N[C@@H](CSC(=O)c1ccccc1O)C(=O)O
Stable | – | – | Stable | – | O=C(N[C@@H](CS)C(=O)O)c1ccccc1O

The next lines start with the compound.

Compound | T1/2 [1] | half-life [2] | half-life [3] | T1/2 [4] | T1/2 [2]
O=C(O)[C@@H]1CSC(c2ccccc2O)=N1 | Stable | 31.7 h | – | – | –
C[C@]1(C(=O)O)CSC(c2ncccc2O)=N1 [DESFERRITHIOCIN] | Stable | 18.6 h | – | – | –
deaza-desmethyl-DFT complex with iron (III) | Stable | – | – | – | > 480 h
